Experiments:
Trypanosoma brucei = test: Antitrypanosomal activity against Trypanosoma brucei BS427 after 48 hrs by Alamar blue assay; format: functional, organism-based
In short: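 Bloodstream-form T. b. brucei s427 wild type, grown in HMI-9 + 10% FCS at 37 °C, 5% CO2. Parasites seeded at 4 × 10^4 cells/mL onto 11-point 1:2 serial dilutions from a 200 μM stock in medium; drug-free well as control. After 48 h, Alamar Blue (0.49 mM in PBS) added, 24 h more; fluorescence ex 544/em 590 nm. EC50 fitted; duplicate, repeated three times.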

Blood = test: Half life in mouse blood; format: ADME, tissue-based
In short: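 Prodrugs incubated in mouse blood to gauge their stability toward esterases. Half-life reported in minutes.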

[1] = Chemical stability of the compound in phosphate buffer saline at pH 7.4 assessed as half life; format: physicochemical; conditions: for t1/2: buffer; for half-life: phosphate buffer saline
In short: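 Compound incubated in phosphate buffer, pH 7.4, 37 °C, to follow chemical hydrolysis; half-life reported in hours.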

[2] = Chemical stability of the compound in phosphate buffer saline at pH 2 assessed as half life; format: physicochemical
Liver microsomes = test: Clearance in pooled human liver microsomes at 0.5 uM; format: ADME, Microsome
In short: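 Pooled human liver microsomes (0.5 mg/mL in 50 mM potassium phosphate, pH 7.4) with compound at 0.5 μM; reaction started with excess NADPH. Samples at 0, 3, 6, 9, 15, 30 min, quenched in acetonitrile with internal standard, centrifuged, analysed by UPLC-MS/MS. Rate constant from exponential decay of compound/internal standard peak-area ratio; clearance given as mL/min/g.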

[3] = Trypanosoma brucei, BS427, 48 h, read-out: EC50

Row | half-life [1] | Compound | EC50 (Trypanosoma brucei; [3]) | t1/2 (Blood) | t1/2 [1] | t1/2 [2] | CL (Liver microsomes) | EC50 (Trypanosoma brucei)
1 | – | COC(=O)[C@H](NP(=O)(OC[C@H]1OC(C)(C)O[C@H]1C(=O)NO)Oc1ccccc1)C(C)C (some centres not stated) | 0.36 µM | 0.75 h | 21 h | – | – | –
2 | 0.85 h | COC(=O)[C@@H](C)NP(=O)(OC[C@H]1OC(C)(C)O[C@H]1C(=O)NO)Oc1ccc([N+](=O)[O-])cc1 (some centres not stated) | 43.8 µM | – | – | – | – | –
3 | – | CCOC(=O)[C@@H](C)NP(=O)(OC[C@H]1OC(C)(C)O[C@H]1C(=O)NO)Oc1ccccc1 (some centres not stated) | 0.78 µM | < 0.25 h | 29 h | – | – | –
4 | – | COC(=O)[C@@H](C)NP(=O)(OC[C@H]1OC(C)(C)O[C@H]1C(=O)NO)Oc1ccc(OC)cc1 (some centres not stated) | 3.79 µM | – | – | 8.5 h | – | –
5 | 30 h | COC(=O)[C@@H](C)NP(=O)(OC[C@H]1OC(C)(C)O[C@H]1C(=O)NO)Oc1cccc(C)c1C (some centres not stated) | 0.27 µM | – | – | – | – | –
6 | – | CCOC(=O)[C@H](NP(=O)(OC[C@H]1OC(C)(C)O[C@H]1C(=O)NO)Oc1ccc(C)cc1)C(C)C (some centres not stated) | 0.04 µM | 0.75 h | 25 h | 15 h | – | –
7 | – | CCOC(=O)[C@H](NP(=O)(OC[C@H]1OC(C)(C)O[C@H]1C(=O)NO)Oc1ccccc1)C(C)C (some centres not stated) | 0.24 µM | 2 h | 61 h | – | – | –
8 | – | COC(=O)[C@@H](C)NP(=O)(OC[C@H]1OC(C)(C)O[C@H]1C(=O)NO)Oc1ccc(C)cc1 (some centres not stated) | 0.31 µM | < 0.25 h | 30 h | – | – | –
9 | – | COC(=O)[C@H](NP(=O)(OC[C@H]1OC(C)(C)O[C@H]1C(=O)NO)Oc1ccc(C)cc1)C(C)C (some centres not stated) | 0.15 µM | – | 45 h | 28 h | – | –
10 | – | Cc1cccc(OP(=O)(N[C@@H](C(=O)OC(C)(C)C)C(C)C)OC[C@H]2OC(C)(C)O[C@H]2C(=O)NO)c1C (some centres not stated) | 0.008 µM | > 8 h | > 24 h | – | 10 mL/min/g | –
11 | – | COC(=O)CNP(=O)(OC[C@H]1OC(C)(C)O[C@H]1C(=O)NO)Oc1ccccc1 (some centres not stated) | 11.4 µM | < 0.25 h | – | – | – | –
12 | – | CCOC(=O)[C@H](NP(=O)(OC[C@H]1OC(C)(C)O[C@H]1C(=O)NO)Oc1cccc(C)c1C)C(C)C (some centres not stated) | 0.05 µM | 1 h | 48 h | 10 h | – | –
13 | – | CC1(C)O[C@H](COP2(=O)OCc3ccccc3O2)[C@H](C(=O)NO)O1 (some centres not stated) | – | – | – | – | – | Not Active
14 | – | CC1(C)O[C@H](COP(=O)(O)O)[C@H](C(=O)NO)O1 | > 330 µM | – | – | – | – | –
15 | – | CCOC(=O)[C@H](NP(=O)(OC[C@H]1OC(C)(C)O[C@H]1C(=O)NO)Oc1ccc(OC)cc1)C(C)C (some centres not stated) | 0.11 µM | – | – | – | – | –
16 | – | CC(C)[C@@H](NP(=O)(OC[C@H]1OC(C)(C)O[C@H]1C(=O)NO)Oc1ccccc1)C(=O)OC(C)(C)C (some centres not stated) | 0.09 µM | 2 h | 68 h | 28 h | 5 mL/min/g | –
17 | – | CCOC(=O)[C@@H](C)NP(=O)(OC[C@H]1OC(C)(C)O[C@H]1C(=O)NO)Oc1ccc(C)cc1 (some centres not stated) | 0.18 µM | – | 34 h | – | – | –

Row | Compound | half-life [1] | EC50 (Trypanosoma brucei; [3]) | t1/2 (Blood) | t1/2 [1] | t1/2 [2] | CL (Liver microsomes) | EC50 (Trypanosoma brucei)
18 | COC(=O)[C@@H](C)NP(=O)(OC[C@H]1OC(C)(C)O[C@H]1C(=O)NO)Oc1ccccc1 (some centres not stated) | 5 h | – | < 0.25 h | – | – | – | –

From ChEMBL document CHEMBL1212884, “Aryl phosphoramidates of 5-phospho erythronohydroxamic acid, a new class of potent trypanocidal compounds” (J Med Chem, 2010)
